Assay results reported in ChEMBL document CHEMBL2021913, “Synthesis and biological evaluation of some novel thiazole substituted benzotriazole derivatives” (2012).
In brackets after ≈: the same amount, converted by molar mass. Activity calls are given as the source filed them. The rule behind the calls is not given here.

Experiments:
Assay type in all cases: functional
Aspergillus niger [1] = test: Ratio of MFC99.9 to MIC90 for Aspergillus niger 545 at 35 degC after 48 hrs by CLSI method based antimicrobial assay
In short: (§1)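 Broth microdilution following CLSI guidelines over 256 to 1 µg/mL. MIC90 is the lowest concentration completely inhibiting growth. For MFC, 0.1 mL from each tube spread on agar and CFU counted after 48 h at 35 °C; MFC is lowest concentration killing 99.9% of inoculum. MFC/MIC ratio calculated: […], ≤4 as fungicidal.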

Escherichia coli [2] = test: Antimicrobial activity against Escherichia coli 2109 at 128 ug/disc at 35 degC after 24 hrs by agar-well diffusion assay; conditions: for zone of inhibition at 128 µg/disc: Escherichia coli, 2109, 24 h, read-out: DIZ
In short: (§2)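 Agar-well diffusion: 24 h bacterial cultures adjusted to 0.5 McFarland (1.5 × 10⁸ CFU/mL) and mixed into molten Mueller-Hinton agar before pouring. 6 mm wells punched and each filled with 50 µL of compound stock or control. Plates incubated 35 °C for 24 h. Zone of growth inhibition diameter measured with vernier caliper.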

Candida albicans [3] = test: Antimicrobial activity against Candida albicans 3471 at 128 ug/disc at 37 degC after 24 to 72 hrs by agar-well diffusion assay; conditions: for zone of inhibition at 128 µg/disc: read-out: DIZ
In short: (§3)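 Potato dextrose agar base plates overlaid with seeded agar cooled to 40 °C and inoculated with spores from 10-day cultures, final 1 × 10⁶ spores/mL. Compounds dissolved in DMSO at 128 µg/mL and applied on 6 mm filter-paper discs placed on chilled seeded medium. Nystatin positive control, DMSO negative control. Incubation 24–72 h at 37 °C. Inhibition zone diameter read by vernier caliper.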

Pseudomonas aeruginosa [4] = test: Antimicrobial activity against Pseudomonas aeruginosa 2036 at 35 degC after 18 to 24 hrs by NCCLS method based antimicrobial assay; conditions: for MBC: read-out: MBC99.9
Aspergillus niger [5] = test: Antimicrobial activity against Aspergillus niger 545 at 35 degC after 48 hrs by CLSI method based antimicrobial assay; conditions: for MFC: read-out: MFC99.9; in short: as §1
Aspergillus niger [6] = test: Antimicrobial activity against Aspergillus niger 545 at 128 ug/disc at 37 degC after 24 to 72 hrs by agar-well diffusion assay; conditions: read-out: DIZ; in short: as §3
Pseudomonas aeruginosa [7] = test: Antimicrobial activity against Pseudomonas aeruginosa 2036 at 128 ug/disc at 35 degC after 24 hrs by agar-well diffusion assay; conditions: for zone of inhibition at 128 µg/disc: Pseudomonas aeruginosa, 2036, 24 h, read-out: DIZ; in short: as §2
Staphylococcus aureus [8] = test: Antimicrobial activity against Staphylococcus aureus 2079 at 128 ug/disc at 35 degC after 24 hrs by agar-well diffusion assay; conditions: for zone of inhibition at 128 µg/disc: Staphylococcus aureus, 2079, 24 h, read-out: DIZ; in short: as §2
Escherichia coli [9] = test: Antimicrobial activity against Escherichia coli 2109 at 35 degC after 18 to 24 hrs by NCCLS method based antimicrobial assay; conditions: for MBC: read-out: MBC99.9
Staphylococcus aureus [10] = test: Antimicrobial activity against Staphylococcus aureus 2079 at 35 degC after 18 to 24 hrs by NCCLS method based antimicrobial assay; conditions: for MBC: read-out: MBC99.9
Candida albicans [11] = test: Antimicrobial activity against Candida albicans 3471 at 35 degC after 48 hrs by CLSI method based antimicrobial assay; conditions: for MFC: read-out: MFC99.9; in short: as §1
Bacillus subtilis [12] = test: Antimicrobial activity against Bacillus subtilis 2250 at 35 degC after 18 to 24 hrs by NCCLS method based antimicrobial assay
Bacillus subtilis [13] = test: Antimicrobial activity against Bacillus subtilis 2250 at 128 ug/disc at 35 degC after 24 hrs by agar-well diffusion assay; in short: as §2
Candida albicans [14] = test: Ratio of MFC99.9 to MIC90 for Candida albicans 3471 at 35 degC after 48 hrs by CLSI method based antimicrobial assay; in short: as §1

Compound | Ratio (Aspergillus niger [1]) | zone of inhibition at 128 µg/disc (Escherichia coli [2]) [mm] | diameter of the inhibition zone (DIZ) (Candida albicans [3]) | MIC (Pseudomonas aeruginosa [4]) | MIC (Aspergillus niger [5]; Aspergillus niger, 545, 48 h) [µg/mL] | MFC (Aspergillus niger [5]; Aspergillus niger, 545, 48 h) [µg/mL] | zone of inhibition at 128 µg/disc (Aspergillus niger [6]) [mm] | diameter of the inhibition zone (DIZ) (Staphylococcus aureus [8]) | MIC (Escherichia coli [9]) | MBC99.9 (Staphylococcus aureus [10]) | MIC (Staphylococcus aureus [10]) | MFC99.9 (Candida albicans [11]) | MIC (Candida albicans [11]) | MBC99.9 (Bacillus subtilis [12]) | MIC (Bacillus subtilis [12]) | diameter of the inhibition zone (DIZ) (Bacillus subtilis [13]) | MBC (Pseudomonas aeruginosa [4]) [µg/mL] | zone of inhibition at 128 µg/disc (Pseudomonas aeruginosa [7]) [mm] | MBC99.9 (Escherichia coli [9]) | Ratio (Candida albicans [14]) | also measured
FC(F)(F)c1cc(/C(Cn2nnc3ccccc32)=N\Nc2nc(-c3ccc(Cl)cc3)cs2)cc(C(F)(F)F)c1 | 4 | 18.7 | inactive | inactive | 16 (≈ 27.5 µM) | 64 (≈ 110 µM) | 19.7 | inactive | 128 µg/mL (≈ 220 µM) | inactive | inactive | inactive | inactive | inactive | inactive | inactive |  |  |  |  | MBC99.9 (Pseudomonas aeruginosa [4]): inactive; diameter of the inhibition zone (DIZ) (Pseudomonas aeruginosa [7]): inactive; MBC (Escherichia coli [9]): 256 µg/mL (≈ 441 µM)
O=[N+]([O-])c1ccc(-c2csc(N/N=C(/Cn3nnc4ccccc43)c3ccc(Cl)cc3)n2)cc1 | 2 |  | inactive | 64 µg/mL (≈ 131 µM) | 128 (≈ 261 µM) | 256 (≈ 523 µM) | 13.6 | inactive | inactive | inactive | inactive | inactive | inactive | inactive | inactive | inactive | 128 (≈ 261 µM) | 16.4 | inactive |  | diameter of the inhibition zone (DIZ) (Escherichia coli [2]): inactive
NYSTATIN | 2 |  |  |  |  |  |  |  |  |  |  | 32 µg/mL | 16 µg/mL |  |  |  |  |  |  | 2 | MFC99.9 (Aspergillus niger [5]): 32 µg/mL; MIC (Aspergillus niger [5]): 16 µg/mL
Clc1ccc(-c2csc(N/N=C(/Cn3nnc4ccccc43)c3ccc(Br)cc3)n2)cc1 | 2 | 21.8 | inactive | 16 µg/mL (≈ 30.5 µM) | 64 (≈ 122 µM) | 128 (≈ 244 µM) | 15.2 | inactive | 64 µg/mL (≈ 122 µM) | inactive | inactive | inactive | inactive | inactive | inactive | inactive | 32 (≈ 61.1 µM) | 21.2 |  |  | MBC (Escherichia coli [9]): 128 µg/mL (≈ 244 µM)
Fc1ccc(/C(Cn2nnc3ccccc32)=N\Nc2nc(-c3ccc(Cl)cc3)cs2)cc1 | 1 |  |  | 64 µg/mL (≈ 138 µM) | 16 (≈ 34.6 µM) | 16 (≈ 34.6 µM) | 21.4 |  | inactive |  | 32 µg/mL (≈ 69.1 µM) |  |  | inactive | inactive | inactive | 64 (≈ 138 µM) | 19.1 | inactive | 4 | zone of inhibition at 128 µg/disc (Candida albicans [3]): 20.2 mm; zone of inhibition at 128 µg/disc (Staphylococcus aureus [8]): 25.9 mm; MBC (Staphylococcus aureus [10]): 32 µg/mL (≈ 69.1 µM); MIC (Candida albicans [11]; Candida albicans, 3471, 48 h): 16 µg/mL (≈ 34.6 µM); MFC (Candida albicans [11]; Candida albicans, 3471, 48 h): 64 µg/mL (≈ 138 µM)
Clc1ccc(/C(Cn2nnc3ccccc32)=N\Nc2nc(-c3ccc(Cl)cc3)cs2)cc1 | 1 |  |  | 128 µg/mL (≈ 267 µM) | 32 (≈ 66.8 µM) | 32 (≈ 66.8 µM) | 18.2 |  | inactive |  | 64 µg/mL (≈ 134 µM) |  |  |  | 32 µg/mL (≈ 66.8 µM) |  | 128 (≈ 267 µM) | 11.3 | inactive | 2 | zone of inhibition at 128 µg/disc (Candida albicans [3]): 21 mm; zone of inhibition at 128 µg/disc (Staphylococcus aureus [8]): 27.9 mm; MBC (Staphylococcus aureus [10]): 32 µg/mL (≈ 66.8 µM); MIC (Candida albicans [11]; Candida albicans, 3471, 48 h): 16 µg/mL (≈ 33.4 µM); MFC (Candida albicans [11]; Candida albicans, 3471, 48 h): 32 µg/mL (≈ 66.8 µM); MBC (Bacillus subtilis [12]; read-out: MBC99.9): 64 µg/mL (≈ 134 µM); zone of inhibition at 128 µg/disc (Bacillus subtilis [13]; Bacillus subtilis, 2250, 24 h, read-out: DIZ): 25.1 mm
